Measurements reported in ChEMBL document CHEMBL1153612, “Synthesis and antitumor activity of novel dithiocarbamate substituted chromones” (Eur J Med Chem, 2009).

Experiments:
Type in all cases: functional, cell-based
[1] = test system: HeLa; assay: Antiproliferative activity against human HeLa cells after 72 hrs by MTT assay
How it was run: (§1)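 Cells seeded at 8000 per well in 96-well plates, exposed to compound for 72 h. MTT added at 0.5 mg/mL final and incubated 4 h. Formazan dissolved in DMSO, absorbance read at 570 nm. IC50 is the concentration giving 50% reduction in cell growth, reported as the mean of three repeated experiments.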

[2] = Antiproliferative activity against human LM7 cells after 72 hrs by MTT assay; conditions: LM7, 72 h; how it was run: as §1
[3] = Antiproliferative activity against human MDA-MB-435S cells after 72 hrs by MTT assay; how it was run: as §1
[4] = test system: SW480; assay: Antiproliferative activity against human SW480 cells after 72 hrs by MTT assay; conditions: SW480, 72 h; how it was run: as §1
[5] = test system: HEp-2; assay: Antiproliferative activity against human Hep2 cells after 72 hrs by MTT assay; conditions: HEp-2, 72 h; how it was run: as §1
[6] = test system: MCF7; assay: Antiproliferative activity against human MCF7 cells after 72 hrs by MTT assay; conditions: MCF7, 72 h; how it was run: as §1

Row | Compound | IC50 [1] | IC50 [4] | IC50 [6] | IC50 [2] | IC50 [3] | IC50 [5]
1 | O=c1cc(CSC(=S)N2CCN(c3ccccc3)CC2)oc2ccc(Cl)cc12 | 25.9 µM | 21.2 µM | > 25 µM | 15.9 µM | 18.6 µM | 15.9 µM
2 | O=c1c(CSC(=S)N2CCN(C(c3ccc(F)cc3)c3ccc(F)cc3)CC2)coc2ccccc12 | > 25 µM | > 40 µM | > 30 µM | > 25 µM | > 40 µM | 9.6 µM
3 | CCN(CC)C(=S)SCc1cc(=O)c2cc(Cl)ccc2o1 | 8.7 µM | > 25 µM | > 25 µM | 8.8 µM | 23.5 µM | 8.8 µM
4 | CN(C(=S)SCc1coc2ccccc2c1=O)c1ccccc1 | > 25 µM | > 25 µM | > 25 µM | > 25 µM | > 25 µM | > 25 µM
5 | CCOC(=O)c1cc(=O)c2cc(CSC(=S)N3CCCC3)ccc2o1 | 6.6 µM | > 25 µM | > 25 µM | 18 µM | 3.4 µM | 8.9 µM
6 | O=c1cc(CSC(=S)N2CCCC2)oc2ccc(Cl)cc12 | > 40 µM | > 25 µM | > 25 µM | > 25 µM | > 25 µM | > 40 µM
7 | CN1CCN(C(=S)SCc2coc3ccccc3c2=O)CC1 | 5.9 µM | – | 22.9 µM | 17.6 µM | 2.2 µM | 2.4 µM
8 | O=c1cc(CSC(=S)N2CCCCC2)oc2ccccc12 | > 25 µM | 13.7 µM | > 25 µM | > 25 µM | > 25 µM | 12 µM
9 | CC(C)N(C(=S)SCc1cc(=O)c2ccccc2o1)C(C)C | – | > 40 µM | 31.7 µM | > 25 µM | > 40 µM | 13.6 µM
10 | CCOC(=O)c1cc(=O)c2cc(CSC(=S)N(C)c3ccccc3)ccc2o1 | 18.1 µM | > 25 µM | > 25 µM | > 25 µM | 13.5 µM | –
11 | CC(C)N(C(=S)SCc1coc2ccc(Cl)cc2c1=O)C(C)C | > 25 µM | > 25 µM | – | > 25 µM | > 25 µM | 4.2 µM
12 | CCOC(=O)c1cc(=O)c2cc(CSC(=S)N(C(C)C)C(C)C)ccc2o1 | > 25 µM | > 25 µM | > 25 µM | > 25 µM | 8.1 µM | 15.9 µM
13 | O=c1c(SC(=S)N2CCCC2)coc2ccccc12 | 3.8 µM | > 25 µM | 12.2 µM | – | 1.9 µM | 7.4 µM
14 | O=c1cc(CSC(=S)N2CCOCC2)oc2ccc(Cl)cc12 | 33.3 µM | > 25 µM | > 25 µM | > 25 µM | > 25 µM | 20.6 µM
15 | O=c1c(SC(=S)N2CCCCC2)coc2ccccc12 | 9 µM | 16.3 µM | – | 7.8 µM | 17.4 µM | 5.8 µM
16 | O=c1cc(CSC(=S)N2CCCC2)oc2ccccc12 | 23.1 µM | 23.4 µM | 35.8 µM | 40 µM | > 30 µM | 9.1 µM
17 | CCOC(=O)c1cc(=O)c2cc(CSC(=S)N3CCCCC3)ccc2o1 | 5.8 µM | > 25 µM | 21.9 µM | 16.9 µM | 2.9 µM | 3.4 µM
18 | CC(C)N(C(=S)SCc1oc2ccccc2c(=O)c1Cl)C(C)C | > 40 µM | 18.1 µM | > 40 µM | > 40 µM | 23.6 µM | 20 µM
19 | O=c1cc(CSC(=S)N(CCCl)CCCl)oc2ccccc12 | > 25 µM | 25.1 µM | > 25 µM | > 25 µM | 3.7 µM | 15.6 µM
20 | O=c1c(SC(=S)N2CCCC2)coc2ccc(Cl)cc12 | 16.3 µM | > 25 µM | > 25 µM | 24.6 µM | 24 µM | 26 µM
21 | COc1ccc2c(=O)cc(CSC(=S)N(C(C)C)C(C)C)oc2c1 | > 25 µM | 7.2 µM | > 25 µM | 19.1 µM | 22.1 µM | 7.6 µM
22 | O=c1c(CSC(=S)N2CCCC2)coc2ccc(Cl)cc12 | 1.3 µM | 7.8 µM | 0.6 µM | 2.6 µM | 6.4 µM | 2.1 µM
23 | CCOC(=O)c1cc(=O)c2cc(CSC(=S)N3CCOCC3)ccc2o1 | > 25 µM | > 25 µM | > 25 µM | > 25 µM | > 25 µM | > 25 µM
24 | O=c1cc(CSC(=S)N2CCOCC2)oc2ccccc12 | 35.6 µM | 24.4 µM | 21 µM | 25.2 µM | 22.2 µM | > 25 µM
25 | Cc1ccc2occ(CSC(=S)N3CCCCC3)c(=O)c2c1 | > 25 µM | > 25 µM | 0.8 µM | 5.1 µM | 1.7 µM | 0.9 µM
26 | CC(C)N(C(=S)SCc1cc(=O)c2cc(Cl)ccc2o1)C(C)C | > 30 µM | > 25 µM | > 25 µM | > 30 µM | > 25 µM | 22.7 µM
27 | Cc1ccc2occ(CSC(=S)N(C(C)C)C(C)C)c(=O)c2c1 | 1.4 µM | > 25 µM | 6.6 µM | 6.3 µM | 0.24 µM | 0.7 µM
28 | O=c1c(SC(=S)N2CCCCC2)coc2ccc(Cl)cc12 | 8.3 µM | > 25 µM | > 25 µM | > 25 µM | 13.3 µM | 12.2 µM

More lines, main results first:

Row | IC50 [1] | IC50 [4] | IC50 [6] | Compound | IC50 [2] | IC50 [3] | IC50 [5]
29 | > 30 µM | 6.8 µM | > 30 µM | CC(C)N(C(=S)SCc1coc2ccccc2c1=O)C(C)C | 21.9 µM | 7.9 µM | 3 µM
30 | 3.5 µM | 6.7 µM | > 40 µM | COc1ccc2c(=O)c(CSC(=S)N3CCCCC3)coc2c1 | 4.7 µM | 0.93 µM | 4.3 µM
31 | 4.5 µM | 1.8 µM | 11.1 µM | O=c1c(Cl)c(CSC(=S)N2CCOCC2)oc2ccccc12 | 19.2 µM | 4.1 µM | 9 µM
32 | 9.5 µM | 7.1 µM | 11.8 µM | COc1ccc2c(=O)c(CSC(=S)N3CCOCC3)coc2c1 | > 40 µM | > 40 µM | 4.8 µM
33 | 7.1 µM | 5.2 µM | > 30 µM | O=c1c(CSC(=S)N2CCN(c3ccccc3)CC2)coc2ccccc12 | 2.9 µM | 9.7 µM | 16.7 µM
34 | 11.9 µM | 2.3 µM | 10 µM | COc1ccc2c(=O)cc(CSC(=S)N3CCCCC3)oc2c1 | 5 µM | 1.5 µM | 1.5 µM
35 | 2.3 µM | 1.2 µM | 1.7 µM | O=c1c(CSC(=S)N2CCCCC2)coc2ccccc12 | 4.6 µM | 0.47 µM | 0.39 µM
36 | 5.4 µM | 4.8 µM | > 40 µM | COc1ccc2c(=O)c(CSC(=S)N(C(C)C)C(C)C)coc2c1 | 4.7 µM | 1.8 µM | 8.9 µM
37 | 4.4 µM | 5.9 µM | 41.4 µM | Cc1ccc2occ(CSC(=S)N3CCCC3)c(=O)c2c1 | 3.4 µM | 1.9 µM | 3.6 µM
38 | > 25 µM | 2.5 µM | > 25 µM | O=c1cc(CSC(=S)N2CCCCC2)oc2ccc(Cl)cc12 | 13.8 µM | 3 µM | 1.6 µM
39 | 12.1 µM | 4.8 µM | 34.1 µM | COc1ccc2c(=O)c(CSC(=S)N3CCCC3)coc2c1 | 6 µM | 1.8 µM | 3.1 µM
40 | 7.9 µM | 4.5 µM | 9.6 µM | O=c1c(CSC(=S)N2CCN(Cc3ccccc3)CC2)coc2ccccc12 | 19.1 µM | 4.4 µM | 2.9 µM
41 | 6.1 µM | 3.8 µM | 20.7 µM | Cc1ccc2occ(CSC(=S)N3CCOCC3)c(=O)c2c1 | 14.3 µM | 5.5 µM | 4 µM
42 | – | 5.9 µM | 4 µM | O=c1c(CSC(=S)N2CCOCC2)coc2ccccc12 | 12 µM | 3.9 µM | 4.4 µM
43 | 2 µM | 6.2 µM | 8.1 µM | O=c1c(CSC(=S)N2CCOCC2)coc2ccc(Cl)cc12 | 6.2 µM | 0.6 µM | 0.9 µM
44 | > 25 µM | 2.3 µM | > 25 µM | O=c1c(CSC(=S)N2CCCC2)coc2ccccc12 | 6 µM | 3.8 µM | 3.6 µM
45 | > 25 µM | 3.1 µM | > 25 µM | COc1ccc2c(=O)cc(CSC(=S)N3CCOCC3)oc2c1 | 11 µM | 3.4 µM | 3 µM
46 | 0.7 µM | 1.4 µM | 2.3 µM | O=c1c(Cl)c(CSC(=S)N2CCCC2)oc2ccccc12 | 1.9 µM | 1.8 µM | 0.6 µM
